Data from ChEMBL document CHEMBL1255479, “Preclinical characterization of the antiviral activity of SCH 900518 (narlaprevir), a novel mechanism-based inhibitor of hepatitis C virus NS3 protease” (Antimicrob Agents Chemother, 2010).
Activity calls are given as the source filed them. The rule behind the calls is not given here.

Experiments:
Hepatitis C virus [1] = experiment: Resistance index, ratio of EC50 for boceprevir-resistant Hepatitis C virus genotype 1b expressing NS3 protease A156S mutant to EC50 for wild type Hepatitis C virus genotype 1b after 3 days by RT-PCR method; format: functional, Hepacivirus hominis
Method in brief: (§1)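 Replicons carrying mutant or wild-type NS3 protease treated 3 days; replicon RNA by real-time PCR against GAPDH. EC50 = concentration raising CT by 1 over projected baseline; EC90 = increase of 3.2. Index = mutant/wild-type fold increase, means of two or more experiments unless stated (some single experiment).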

Hepatitis C virus [2] = experiment: Resistance index, ratio of EC50 for boceprevir-resistant Hepatitis C virus genotype 1b expressing NS3 protease R155K mutant to EC50 for wild type Hepatitis C virus genotype 1b after 3 days by RT-PCR method; format: functional, Hepacivirus hominis; method in brief: as §1
Hepatitis C virus [3] = experiment: Ratio of Ki for boceprevir-resistant Hepatitis C virus genotype 1b NS3 protease D168V mutant to Ki for Hepatitis C virus genotype 1b NS3 protease; set-up: species or system Hepatitis C virus subtype 1b
Method in brief: (§2)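 Recombinant single-chain NS3-NS4A protease (wild type or mutant) in a continuous spectrophotometric assay with chromogenic substrate acetyl-DTEDVVP(norvaline)-O-4-phenylazophenol. Absorbance followed over 60 min at several inhibitor concentrations. Progress curves fit to a modified Morrison equation; K*i derived using substrate concentration and Km. Values are mutant/wild-type fold increase, means of two or more experiments unless noted.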

Hepatitis C virus [4] = experiment: Resistance index, ratio of EC50 for boceprevir-resistant Hepatitis C virus genotype 1b expressing NS3 protease T54A mutant to EC50 for wild type Hepatitis C virus genotype 1b after 3 days by RT-PCR method; format: functional, Hepacivirus hominis; method in brief: as §1
Hepatitis C virus [5] = experiment: Resistance index, ratio of EC50 for boceprevir-resistant Hepatitis C virus genotype 1b expressing NS3 protease V36M mutant to EC50 for wild type Hepatitis C virus genotype 1b after 3 days by RT-PCR method; format: functional, Hepacivirus hominis; method in brief: as §1
Hepatitis C virus [6] = experiment: Ratio of Ki for boceprevir-resistant Hepatitis C virus genotype 1b NS3 protease V170A mutant to Ki for Hepatitis C virus genotype 1b NS3 protease; set-up: species or system Hepatitis C virus subtype 1b; method in brief: as §2
Hepatitis C virus [7] = experiment: Ratio of Ki for boceprevir-resistant Hepatitis C virus genotype 1b NS3 protease V36M and R155K double-mutant to Ki for Hepatitis C virus genotype 1b NS3 protease; set-up: species or system Hepatitis C virus subtype 1b; method in brief: as §2
Hepatitis C virus [8] = experiment: Ratio of Ki for boceprevir-resistant Hepatitis C virus genotype 1b NS3 protease T54S and R155K double-mutant to Ki for Hepatitis C virus genotype 1b NS3 protease; set-up: species or system Hepatitis C virus subtype 1b; method in brief: as §2
Hepatitis C virus [9] = experiment: Resistance index, ratio of EC50 for boceprevir-resistant Hepatitis C virus genotype 1b expressing NS3 protease V36M and R155K mutant to EC50 for wild type Hepatitis C virus genotype 1b after 3 days by RT-PCR method; format: functional, Hepacivirus hominis; method in brief: as §1
Hepatitis C virus [10] = experiment: Resistance index, ratio of EC50 for boceprevir-resistant Hepatitis C virus genotype 1b expressing NS3 protease V170A mutant to EC50 for wild type Hepatitis C virus genotype 1b after 3 days by RT-PCR method; format: functional, Hepacivirus hominis; method in brief: as §1
Hepatitis C virus [11] = experiment: Resistance index, ratio of EC50 for boceprevir-resistant Hepatitis C virus genotype 1b expressing NS3 protease D168V mutant to EC50 for wild type Hepatitis C virus genotype 1b after 3 days by RT-PCR method; format: functional, Hepacivirus hominis; method in brief: as §1
Hepatitis C virus [12] = experiment: Resistance index, ratio of EC50 for boceprevir-resistant Hepatitis C virus genotype 1b expressing NS3 protease A156T mutant to EC50 for wild type Hepatitis C virus genotype 1b after 3 days by RT-PCR method; format: functional, Hepacivirus hominis; method in brief: as §1
Hepatitis C virus [13] = experiment: Ratio of Ki for boceprevir-resistant Hepatitis C virus genotype 1b NS3 protease A156T mutant to Ki for Hepatitis C virus genotype 1b NS3 protease; set-up: species or system Hepatitis C virus subtype 1b; method in brief: as §2
Hepatitis C virus [14] = experiment: Ratio of Ki for boceprevir-resistant Hepatitis C virus genotype 1b NS3 protease A156S mutant to Ki for Hepatitis C virus genotype 1b NS3 protease; set-up: species or system Hepatitis C virus subtype 1b; method in brief: as §2
Hepatitis C virus [15] = experiment: Ratio of Ki for boceprevir-resistant Hepatitis C virus genotype 1b NS3 protease R155K mutant to Ki for Hepatitis C virus genotype 1b NS3 protease; set-up: species or system Hepatitis C virus subtype 1b; method in brief: as §2
Hepatitis C virus [16] = experiment: Ratio of Ki for boceprevir-resistant Hepatitis C virus genotype 1b NS3 protease T54S mutant to Ki for Hepatitis C virus genotype 1b NS3 protease; set-up: species or system Hepatitis C virus subtype 1b; method in brief: as §2
Hepatitis C virus [17] = experiment: Ratio of Ki for boceprevir-resistant Hepatitis C virus genotype 1b NS3 protease F43C mutant to Ki for Hepatitis C virus genotype 1b NS3 protease; set-up: species or system Hepatitis C virus subtype 1b; method in brief: as §2
Hepatitis C virus [18] = experiment: Ratio of Ki for boceprevir-resistant Hepatitis C virus genotype 1b NS3 protease T54A mutant to Ki for Hepatitis C virus genotype 1b NS3 protease; set-up: species or system Hepatitis C virus subtype 1b; method in brief: as §2
Hepatitis C virus [19] = experiment: Ratio of Ki for boceprevir-resistant Hepatitis C virus genotype 1b NS3 protease V36A mutant to Ki for Hepatitis C virus genotype 1b NS3 protease; set-up: species or system Hepatitis C virus subtype 1b; method in brief: as §2
[20] = Cytotoxicity against human HuH7 cells by MTS assay; format: cell-based, Huh-7
Hepatitis C virus [21] = experiment: Ratio of Ki for boceprevir-resistant Hepatitis C virus genotype 1b NS3 protease V36M mutant to Ki for Hepatitis C virus genotype 1b NS3 protease; set-up: species or system Hepatitis C virus subtype 1b; method in brief: as §2
Hepatitis C virus [22] = experiment: Antiviral activity against Hepatitis C virus genotype 1b assessed as log reduction in RNA level at 5 times EC90 after 14 days by RT-PCR method; format: functional, organism-based; details: Hepacivirus hominis
Method in brief: (§3)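 Replicon cells kept on compound for up to 14 days, refreshed every 2–3 days and split at confluence. Replicon RNA by TaqMan: dCT = NS5B CT − GAPDH CT; ddCT = treated dCT − vehicle-control dCT; log RNA reduction = log(1/2^ddCT), with day 0 set to 0. Curve fit to one-phase exponential decay.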

Hepatitis C virus [23] = experiment: Antiviral activity against Hepatitis C virus genotype 1b assessed as log reduction in RNA level at 1.2 times EC90 after 14 days by RT-PCR method; format: functional, organism-based; details: Hepacivirus hominis; method in brief: as §3
Hepatitis C virus [24] = experiment: Antiviral activity against Hepatitis C virus genotype 1b assessed as decrease in RNA level after 3 days by RT-PCR method; format: functional, Hepacivirus hominis; details: 72 h
Method in brief: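 Genotype 1b replicon cells seeded on collagen I-coated plates; compound added 24 h post-seeding and incubated 3 days. Cells lysed; replicon RNA by real-time PCR (TaqMan) with GAPDH RNA as endogenous control. EC50 = concentration giving a CT increase of 1 over projected baseline CT; EC90 = increase of 3.2. Triplicate measurements.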

[25] = Inhibition of Hepatitis C virus genotype 3a NS3 protease; set-up: species or system Hepatitis C virus subtype 3a
Method in brief: (§4)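 Recombinant single-chain NS3-NS4A protease (genotypes 1a, 1b, 2a, 3a). Continuous spectrophotometric assay: enzyme added to an equal volume of buffer containing the chromogenic substrate acetyl-DTEDVVP(norvaline)-O-4-phenylazophenol. Absorbance was followed for 60 min at several inhibitor levels. Progress curves were fit to a modified Morrison equation. Overall K*i was derived from vs/vo versus [I], corrected using substrate concentration and Km.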

[26] = Inhibition of Hepatitis C virus genotype 1a NS3 protease; set-up: species or system Hepatitis C virus subtype 1a; method in brief: as §4
[27] = Inhibition of Hepatitis C virus genotype 2a NS3 protease; set-up: species or system Hepatitis C virus subtype 2a; method in brief: as §4
Hepatitis C virus [28] = experiment: Resistance index, ratio of EC90 for Hepatitis C virus genotype 1b expressing NS3 protease T54A/S mutant to EC90 for wild type Hepatitis C virus genotype 1b after 3 days by RT-PCR method; format: functional, Hepacivirus hominis; method in brief: as §1
Hepatitis C virus [29] = experiment: Resistance index, ratio of EC90 for Hepatitis C virus genotype 1b expressing NS3 protease A156S mutant to EC90 for wild type Hepatitis C virus genotype 1b after 3 days by RT-PCR method; format: functional, Hepacivirus hominis; method in brief: as §1
Hepatitis C virus [30] = experiment: Resistance index, ratio of EC90 for Hepatitis C virus genotype 1b expressing NS3 protease A156T/V mutant to EC90 for wild type Hepatitis C virus genotype 1b after 3 days by RT-PCR method; format: functional, Hepacivirus hominis; method in brief: as §1
Hepatitis C virus [31] = experiment: Resistance index, ratio of EC90 for Hepatitis C virus genotype 1b expressing NS3 protease T54A and A156T mutant to EC90 for wild type Hepatitis C virus genotype 1b after 3 days by RT-PCR method; format: functional, Hepacivirus hominis; method in brief: as §1
Hepatitis C virus [32] = experiment: Inhibition of Hepatitis C virus genotype 1b NS3 protease; set-up: species or system Hepatitis C virus subtype 1b; method in brief: as §4

CCCC[C@H](NC(=O)[C@@H]1[C@@H]2[C@H](CN1C(=O)[C@@H](NC(=O)NC1(CS(=O)(=O)C(C)(C)C)CCCCC1)C(C)(C)C)C2(C)C)C(=O)C(=O)NC1CC1 [NARLAPREVIR]
Ratio EC50 (Hepatitis C virus [1]): 70 | Ratio EC50 (Hepatitis C virus [2]): 15 | Ratio Ki (Hepatitis C virus [3]): 1 | Ratio EC50 (Hepatitis C virus [4]): 11 | Ratio EC50 (Hepatitis C virus [5]): 8 | Ratio Ki (Hepatitis C virus [6]): 6 | Ratio Ki (Hepatitis C virus [7]): 160 | Ratio Ki (Hepatitis C virus [8]): 58 | Ratio EC50 (Hepatitis C virus [9]): 130 | Ratio EC50 (Hepatitis C virus [10]): 10 | Ratio EC50 (Hepatitis C virus [11]): 1 | Ratio EC50 (Hepatitis C virus [12]): > 1000 | Ratio Ki (Hepatitis C virus [13]): 3000 | Ratio Ki (Hepatitis C virus [14]): 100 | Ratio Ki (Hepatitis C virus [15]): 8 | Ratio Ki (Hepatitis C virus [16]): 3 | Ratio Ki (Hepatitis C virus [17]): 8 | Ratio Ki (Hepatitis C virus [18]): 8 | Ratio Ki (Hepatitis C virus [19]): 5 | CC50 [20]: > 25000 nM | Ratio Ki (Hepatitis C virus [21]): 3 | Activity (Hepatitis C virus [22]): Active | Activity (Hepatitis C virus [23]): Active | EC90 (Hepatitis C virus [24]): 40 nM | Ki [25]: 7 nM | Ki [26]: 0.7 nM | Ki [27]: 3 nM | Ratio (Hepatitis C virus [28]): 10 | Ratio (Hepatitis C virus [29]): 30 | Ratio (Hepatitis C virus [30]): 500 | Ratio (Hepatitis C virus [31]): >600 | Ki (Hepatitis C virus [32]): 7 nM
